NS3 helicase inh – HCV NS3 helicase inhibition; NS3 helicase DNA unwinding, Cy5 molecular beacon fluorescence; inhibition, % at 10.9 µM; 290,000 compounds, 0.56% hits; AID 1800;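 active = inhibition above the mean of all tested compounds plus 3 SD, set per campaign, cut at about 35% in these data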;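 also: 0% = DMSO wells and 100% = thioflavine S control wells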
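Test system: hepatitis C virus NS3 helicase domain fragment enzyme. Also added: annealed dual-labelled DNA beacon duplex, ATP-started. Timing: 60 min unwinding reaction at 25 °C after ATP addition. Technique: Cy5 fluorescence. Measure: % inhibition of unwinding.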
Lipid droplet – modulators of hepatic lipid droplet formation | AML12 mouse hepatocytes, oleate lipid droplets, BODIPY imaging | inhibition, % at 6.5 µM | 240,000 compounds, 0.4% hits | AID 1656;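 active = lipid droplet intensity inhibited by at least 50%, with more than 500 cells counted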
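Technique: fluorescence imaging, 20x objective, two fields per well / Assay system: AML12 hepatocytes (mouse) / Measure: % inhibition of lipid droplet signal / Doses: 6.5 µM single-point dosing / Incubation: overnight exposure / Reagent: 100 µM oleic acid challenge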
HSP90 refold inh – HSP90 refolding inhibition in rabbit reticulocyte lysate | luciferase refolding luminescence, 3 h | 290,000 compounds, 0.91% hits | inhibition, % at 5.6 µM;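 active = inhibition above the screen-wide mean plus 3 SD, computed separately per campaign, cut at about 16% in these data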;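 also: 0% = DMSO wells and 100% = 60 µM geldanamycin wells; inhibitors lower the luminescence because luciferase stays unfolded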
HSF1 inh – HSF1 inhibition | AID 2098 | NIH3T3-HGL HSE-luciferase, MG132-induced, luminescence 8 h; stronger effect = lower value | 300,000 compounds, 0.77% hits | activity change, negative = inhibition, % at 7.5 µM (by protocol);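 active = more than half of replicate wells show activity change below -50%, luminescence cut by over half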;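 also: luciferase reports HSF-1 transcriptional activity via heat shock element; 0% = median of DMSO wells and -100% = zero luminescence signal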
HSF1 activator – increases HSF-1 driven luciferase reporter signal | NIH3T3-HGL HSF-1 luciferase reporter, MG132, 8 h; 100% = twice DMSO control signal | activation, % at 9 µM | 300,000 compounds, 1.7% hits | AID 504408;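 active = mean replicate activation of at least 50% with a set share of replicates each reaching 50%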;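 also: 0% = median of the neutral control wells and 100% = twice that signal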
* marks the source's active call; other numbers are inactive results; . = not tested or not shown. In the library only some 3.8% were active in any assay of this set; here they are far more common.

SMILES	NS3 helicase inh	Lipid droplet	HSP90 refold inh	HSF1 inh	HSF1 activator
CS(=O)(=O)c1ccc(S(=O)CC(=O)OCc2ccccc2)c([N+](=O)[O-])c1 (stereo not drawn)	-1	-18	-1	-94*	-94
COc1ccccc1N1CCN(C(=O)C(CC(C)C)NC(=O)C2CCCCC2)CC1 (stereo not drawn)	-18	-1	-1	18	55*
COCCn1c(C)cc(C2=NNC(=NC3CC3)SC2)c1C	-10	-9	70*	-64*	-67
S=C(Nc1ccc2nsnc2c1)N1CCCCCC1	8	-14	-1	41	62*
CCOc1ccc2nc(SCC(=O)Nc3ccc4c(c3)OCCO4)[nH]c2c1	6	-3	-2	5	-7
COc1cc(-c2nnc(-c3cccs3)o2)cc(OC)c1OC	1	7	0	4	-5
CCOc1ccccc1C(=O)Nc1ccc(NC(=O)c2ccccc2)cc1	11	3	2	-79*	-83
Cn1c(=O)oc2cc(S(=O)(=O)N3CCCC(C(=O)NCCN4CCOCC4)C3)ccc21 (stereo not drawn)	13	.	30*	.	.
CC1(C)CC(=O)c2c(O)cc(OCc3ccc([N+](=O)[O-])cc3)cc2O1	0	.	-3	58	95*
O=C(Nc1ccc(Br)cc1Cl)c1ccc2c(=O)n3c(nc2c1)CCC3	.	.	.	31	55*
COc1ccc(C2Nc3ccccc3C(=O)N2Cc2ccco2)cc1COc1ccc(NC(C)=O)cc1 (stereo not drawn)	-7	-17	2	37	58*
COC(=O)CCC(=O)NNC(=O)c1cccc(Br)c1	-6	42	-1	-67*	-73
COc1ccc(C2C(C(=O)Nc3ccc(OC)c(OC)c3)c3ccccc3C(=O)N2C)cc1 (stereo not drawn)	-4	4	2	-1	-9
C=CCOc1ccc(/C=N/N2C(=O)C(CC(=O)Nc3ccc(F)cc3F)SC2=NC)cc1 (stereo not drawn)	-4	20	-4	29	54*
O=c1cc(CSc2nnc(COc3cccc4ccccc34)o2)c2ccccc2[nH]1	11	-1	14	-8	-17
O=C(CCCN1CCC(C(=O)c2ccc(F)cc2)CC1)c1ccc(F)cc1	-32	0	2	-5	-4
CCN1C(=O)/C(=C/N2CC(C)CC(C)C2)SC1=S (stereo not drawn)	-1	.	-3	-2	1
Cc1occc1C(=O)Nc1cnn(CCCC(=O)O)c1	2	-6	-1	0	-10
CCn1cc(C(=O)NCCCN2CCCC(C)C2)c(=O)c2cc(S(=O)(=O)N(C)C3CCCCC3)ccc21 (stereo not drawn)	-85	-7	-5	1	-4
Cc1ccc(NC(=O)C(=O)c2c[nH]c3ccccc23)cc1	-4	-1	10	55	84*
CC(C)(C)c1ccc(C(=O)NC(=S)NNC(=O)c2cccs2)cc1	13	-5	0	-60*	-56
C/C(=N\NC(=O)c1c(C)nc2ccccn12)c1ccc(C(C)(C)C)cc1	-4	10	2	-55*	-62
CCN(CCNC(=O)CCCn1nc(C)n2c(cc3sccc32)c1=O)c1ccccc1	2	.	2	49	74*
COc1ccccc1NC(=O)NNC(=O)c1ccc2ccccc2c1	-6	-1	-3	-4	1
Cc1cccc(OCCCC(=O)Nc2nccs2)c1	-1	.	0	38	67*
SMILES	NS3 helicase inh	Lipid droplet	HSP90 refold inh	HSF1 inh	HSF1 activator
CCCNC(=O)c1ccc2c(=O)c(O)c(-c3ccc(Cl)c([N+](=O)[O-])c3)[nH]c2c1	.	.	.	-3	-12
CCOC(=O)N/N=C\c1ccc([N+](=O)[O-])s1	-6	-28	-1	9	8
O=[N+]([O-])c1ccc(/C=N/NC(=S)Nc2ccccc2F)o1	10	6	6	0	20
CCOC(=O)C1=C(C)NC(SC)=C(C#N)C1CC(C)C (stereo not drawn)	-16	-25	-1	1	-18
CCN=C1S/C(=C\c2cc(Br)c(O)c(OC)c2)C(=O)N1CC	-9	1	-1	9	31
Cc1cc(C)cc(NC(=O)CCn2c(=O)c3cccn3c3ccccc32)c1	-2	0	-2	6	-8
CS(=O)(=O)Nc1cccc(-c2cnc3ccccc3n2)c1	2	1	-1	11	20
CNC(=O)NC(=O)CSc1cccc(C(F)(F)F)c1	-2	.	2	5	28
COC(=O)/C=C1/N/C(=N\c2nc(C)cc(C)n2)N(c2ccc(C)c(C)c2)C1=O	-4	13	0	55	91*
CC(C)(C)NC(=O)C(c1ccc(F)cc1)N(CCc1ccccc1)C(=O)c1ccn[nH]1 (stereo not drawn)	2	-22	2	0	-2
COC(=O)C1CSC(c2ccc(Cl)cc2)N1C(=O)c1ccccc1 (stereo not drawn)	-8	-1	-4	-1	-13
